Data from PMC8829933 (ACS Omega, 2022).

Experiments:
HIV-1 IN A128T = HIV-1 IN A128T (Human immunodeficiency virus type 1 group M subtype B, UniProt P12497, A1275T); test: HTRF-based integration assay against drug-resistant IN; assay type: biochemical
HIV-1 IN H171T = HIV-1 IN H171T (Human immunodeficiency virus type 1 group M subtype B, UniProt P12497, H1318T); test: as above; assay type: biochemical
HIV-1 IN (WT) = HIV-1 IN (WT) (Human immunodeficiency virus type 1 group M subtype B, UniProt P12497); test: HTRF-based integration assay of IN catalytic activity; assay type: biochemical
Summary of the method: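 Full-length HIV-1 IN and LEDGF/p75 cofactor (6xHis- and Flag-tagged, expressed in E. coli BL21(DE3)) catalyse integration of donor viral DNA, 5′-Cy5-labelled, into acceptor target DNA, 5′-biotinylated and bound by streptavidin-europium. The integration product is read as time-resolved FRET between the two fluorophores, with test compound present.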

HIV-1 IN G140S/Q148H = HIV-1 IN G140S/Q148H (Human immunodeficiency virus type 1 group M subtype B, UniProt P12497, G1287S/Q1295H); test: HTRF-based integration assay against drug-resistant IN; assay type: biochemical
HIV-1 = conditions: reported in the literature; ref [30],[41],[58],[60]−[69]; cited from earlier work

For `CC(C)(C)OC(=O)N1CCC(C(=O)N[C@@H](Cc2ccc3ccccc3c2)C(=O)O)(c2ccccc2)CC1` [Compound 14e], which IC50 (HIV-1 IN A128T) is on record?
The IC50 was 86.8 ± 2.98 µM.

What about the IC50 (HIV-1 IN H171T) of the same compound?
Its IC50 is 114 ± 9.79 µM.

And the IC50 (HIV-1 IN (WT); IC50, inhibitory activity against IN, Table 2, WT IN)?
Its IC50 is 90.4 ± 4.72 µM.

What about the “fold higher potency than compound 12” value (HIV-1 IN (WT); IN catalytic activity in vitro, relative to 12) of the same compound?
The value was “fourfold”.

What about the IC50 (HIV-1 IN G140S/Q148H) of the same compound?
Its IC50 is 103 ± 3.12 µM.

With `Cc1nc2c(c(C)c(C)n2Cc2cnn(C)c2)c(-c2ccc(Cl)cc2)c1[C@H](OC(C)(C)C)C(=O)O` [STP0404] as the compound, how does the “selectivity against HIV-1 (therapeutic index)” value (HIV-1) read?
The value was > 24,000.
